Shown are actives, neighbours in structure and some others; about 3.4% of the full set was active somewhere.
MEKK2mut PB1 HTS: signal of MEK5 binding to mutant human MEKK2 PB1 domain; hit rate 0.35% among 290,000; percent response, % at 10 µM; bead flow cytometry, Alexa488-MEK5 binding to MEKK2 mutant; in the data active means percent response above about 24%, passing the limit was not always enough
MEKK3 PB1 HTS: raises or lowers MEK5 binding to the human MEKK3 PB1 domain; binding response (% of control), % at 10 µM; AID 1529; hit rate 1.4% among 290,000; Q99759; bead-based flow cytometry, Alexa488-MEK5 binding to MEKK3; actives lie on both sides; 0 = blocked by unlabeled MEK5, 100 = vehicle;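 active means binding response more than 3 SD above or below the average of its plate-row segment, actives on both sides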;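 further: Alexa488 bead fluorescence after subtracting the streptavidin-only scavenger bead signal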
Target sequence (Q99759 whole entry, looked up, the tested form may be a part): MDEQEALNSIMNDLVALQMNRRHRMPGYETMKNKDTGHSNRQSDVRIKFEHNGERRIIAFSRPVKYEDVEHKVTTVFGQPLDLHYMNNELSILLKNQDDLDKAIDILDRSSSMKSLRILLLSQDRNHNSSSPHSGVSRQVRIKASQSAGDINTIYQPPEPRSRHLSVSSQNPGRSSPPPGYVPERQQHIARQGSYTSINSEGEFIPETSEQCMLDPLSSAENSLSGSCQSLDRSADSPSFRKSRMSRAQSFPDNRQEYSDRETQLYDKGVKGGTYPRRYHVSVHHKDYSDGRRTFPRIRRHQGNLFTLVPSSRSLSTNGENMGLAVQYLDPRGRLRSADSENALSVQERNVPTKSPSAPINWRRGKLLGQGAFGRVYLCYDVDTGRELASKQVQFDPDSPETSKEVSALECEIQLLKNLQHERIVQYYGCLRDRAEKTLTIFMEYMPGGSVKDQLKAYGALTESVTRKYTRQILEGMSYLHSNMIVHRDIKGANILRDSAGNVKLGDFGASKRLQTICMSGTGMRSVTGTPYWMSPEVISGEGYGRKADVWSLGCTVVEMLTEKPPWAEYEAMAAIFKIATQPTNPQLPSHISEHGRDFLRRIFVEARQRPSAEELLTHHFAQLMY
MEKK2wt PB1 HTS: raises or lowers MEK5 binding to wildtype human MEKK2 PB1 domain; Q9Y2U5; bead flow cytometry, Alexa488-MEK5 binding to MEKK2 WT; actives lie on both sides; binding response (% of control), % at 10 µM; hit rate 1.1% among 290,000; AID 1531; in the data active means binding response below about 67% or above about 130%
VIM-2 inh: blocks Pseudomonas aeruginosa VIM-2 metallo-beta-lactamase. inhibition, % at 5.6 µM. AID 1527. hit rate 0.89% among 290,000. purified VIM-2, nitrocefin hydrolysis, epi-absorbance fluorescence;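 active means inhibition above the mean of all tested compounds plus 3 SD, cutoff set per screening run, cut at about 7.5% in these data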;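 further: red hydrolysis product quenches plate fluorescence so inhibitors raise well fluorescence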
IMP-1 inhibitor: blocks Pseudomonas aeruginosa IMP-1 metallo-beta-lactamase; AID 1556; inhibition, % at 5.6 µM; purified IMP-1, nitrocefin hydrolysis, epi-absorbance fluorescence; hit rate 0.45% among 290,000;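 active means inhibition above the mean plus 3 SD of all compounds in the same screening run, cut at about 4.5% in these data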
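System: purified recombinant IMP-1 beta-lactamase. Medium: Zinc- and detergent-supplemented HEPES buffer, pH 7.1. Compound: one 5.6 µM dose […]. Schedule: 15 min preincubation plus 25 min reaction at 25 °C. Technique: Epi-absorbance fluorescence, 480 nm excitation, 530 nm emission.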
MEKK2wt confirm: raises or lowers MEK5 binding to wildtype human MEKK2, retest; AID 1892; binding response (% of control), % at 10 µM; hit rate 2.4% among 5,900; shares compounds with MEKK3 PB1 HTS; bead flow cytometry, Alexa488-MEK5 binding to MEKK2 WT; actives lie on both sides; in the data active means binding response below about 16% or above about 210%; inactive means in between
MEKK2mut confirm: signal of MEK5 binding to mutant human MEKK2, retest. percent response, % at 10 µM. bead flow cytometry, Alexa488-MEK5 binding to MEKK2 mutant. shares compounds with MEKK3 PB1 HTS. hit rate 2% among 5,900; in the data active means percent response mostly above about 71%, no sharp cut-off; inactive means mostly below about 38%;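 further: higher means compound restores mutant binding toward wildtype level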
MEKK3-MEK5 inh: MEKK3-MEK5 PB1 inhibition, single concentration confirmation; binding response (% of control), % at 10 µM; bead flow cytometry, Alexa488-MEK5 binding to MEKK3; stronger effect = lower value; shares compounds with MEKK3 PB1 HTS; hit rate 1.8% among 5,900; AID 1894;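 active means binding response below 72% of control, or above a set upper limit, though filed actives all read lower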
Large screens that a line does not name were inactive (follow-up assays come after a bar, where shown); [ ] = another dose, or the depositor's remark.

CCCCc1nc2sc3c(SCCN(C)C)ncnc3c2c2c1CCC2	MEKK2wt PB1 HTS 152.0 | MEKK2wt confirm inactive | MEKK2mut confirm inactive | MEKK3-MEK5 inh inactive
NCCSc1c(-c2ccc(Cl)cc2)[nH]c2ccccc12	MEKK2mut PB1 HTS 51.0, MEKK2wt PB1 HTS 171.0 | MEKK2wt confirm inactive | MEKK2mut confirm inactive | MEKK3-MEK5 inh inactive
O=C(CSc1nnc(SCc2ccccc2Cl)s1)N/N=C/c1ccc(C(=O)O)cc1	none
COc1ccc(OC)c(/C(O)=C/C(=O)C(=O)Nc2cc(C)cc(C)c2)c1	MEKK3 PB1 HTS 126 | MEKK2wt confirm inactive | MEKK2mut confirm inactive | MEKK3-MEK5 inh inactive
O=C(c1cnn2c(C(F)F)cc(-c3ccccc3)nc12)N1CCN(Cc2ccc3c(c2)OCO3)CC1	none
CN(CC(=O)NCc1ccncc1)S(=O)(=O)c1ccc2ccccc2c1	MEKK3 PB1 HTS 129 | MEKK2wt confirm inactive | MEKK2mut confirm inactive | MEKK3-MEK5 inh inactive
O=C(C1CC2CCC1C2)N1CCN(Cc2ccc3c(c2)OCO3)CC1 (configuration not stated)	none
CCCCNCc1cc(Br)c(OCc2cccs2)c(OC)c1	MEKK2wt PB1 HTS 136 | MEKK2wt confirm inactive | MEKK2mut confirm inactive | MEKK3-MEK5 inh inactive
O=S(=O)(Nc1ccc(-c2nnc(SCc3ccc(Cl)cc3)o2)cc1)c1ccccc1	MEKK3 PB1 HTS 131.0 | MEKK2wt confirm inactive | MEKK2mut confirm inactive | MEKK3-MEK5 inh inactive
Cc1cnc(CN(C)Cc2c(C(=O)N3CCCCCCC3)nc3ccc(Cl)cn23)[nH]1	none
O=C1CC(=C(c2ccccc2)c2ccccc2)C(=O)N1CCCCN1CCN(c2cccc(Cl)c2)CC1	MEKK2wt PB1 HTS 142.0 | MEKK2wt confirm inactive | MEKK2mut confirm inactive | MEKK3-MEK5 inh inactive
Cc1cc(-c2ccc(Cl)cc2)n2ncnc2n1	MEKK3 PB1 HTS 50[inhibitor] | MEKK2wt confirm inactive | MEKK2mut confirm inactive | MEKK3-MEK5 inh inactive
CN(C)S(=O)(=O)c1cccc(NC(=O)CSc2nc3ccccc3n2-c2ccccc2)c1	MEKK3 PB1 HTS 153 | MEKK2wt confirm inactive | MEKK2mut confirm inactive | MEKK3-MEK5 inh inactive
COc1cc(/C=C(\C#N)C(=O)NC(C)C)cc(Cl)c1O	none
O=C(Cc1cc(=O)oc2cc(O)ccc12)NCC1CCC(C(=O)O)CC1 (configuration not stated)	none
COC(=O)C(Cc1ccc(O)cc1)NC(=O)C(C)Oc1ccccc1 (configuration not stated)	MEKK3 PB1 HTS 0.0[inhibitor], MEKK2wt PB1 HTS -5.0[inhibitor] | MEKK2wt confirm inactive | MEKK2mut confirm inactive | MEKK3-MEK5 inh inactive
CN(C)C(=O)COC(=O)c1cccc(CN2C(=O)c3ccccc3C2=O)c1	MEKK3 PB1 HTS 71[inhibitor] | MEKK2wt confirm inactive | MEKK2mut confirm inactive | MEKK3-MEK5 inh inactive
Cc1ccc(-c2csc(N3CCN(c4cc5c(cc4Cl)nc(C)n5CCN4CCCCC4)CC3)n2)cc1	MEKK2mut PB1 HTS 46.0, MEKK2wt PB1 HTS 148.0 | MEKK2wt confirm inactive | MEKK2mut confirm inactive | MEKK3-MEK5 inh inactive
COc1cc(/C=C/C(=O)Nc2cc(S(=O)(=O)N3CCOCC3)ccc2N2CCCC2)cc(OC)c1OC	none
O=C(NCCCN1CCOCC1)c1ccc(/C=C2\Oc3ccccc3N(Cc3ccccc3F)C2=O)cc1	none
S=C(Nc1cccc(Cl)c1)NC1CC2CCCC(C1)N2C1CCCC1 (configuration not stated)	none
CCCCN1C(=O)CCC(C(=O)O)C1c1ccccc1 (configuration not stated)	MEKK3 PB1 HTS 0.0[inhibitor], MEKK2wt PB1 HTS -1.0[inhibitor] | MEKK2wt confirm inactive | MEKK2mut confirm inactive | MEKK3-MEK5 inh inactive
Cc1cc(N/N=C/c2ccc(O)cc2O)c2ccccc2n1	none
O=C(Nc1ccc(Cl)cc1)Nc1ccccc1CC[N+](=O)[O-]	MEKK3 PB1 HTS 4.0[inhibitor], MEKK2wt PB1 HTS 6.0[inhibitor] | MEKK2wt confirm inactive | MEKK2mut confirm inactive | MEKK3-MEK5 inh inactive
COc1ccc(C2c3c(ncn(CCN4CCOCC4)c3=N)Oc3ccc4ccccc4c32)cc1OC (configuration not stated)	MEKK2wt PB1 HTS 163.0 | MEKK2wt confirm inactive | MEKK2mut confirm inactive | MEKK3-MEK5 inh inactive
Cn1c(=O)c2c(nc(Oc3ccc4ccccc4c3)n2C)n(C)c1=O	none

Assay outcomes: PubChem, several laboratories
